Results reported in ChEMBL document CHEMBL3351861, “New synthetic sulfone derivatives inhibit growth, adhesion and the leucine arylamidase APE2 gene expression of Candida albicans in vitro” (2015).
Values after ≈ are worked out from the molar mass of the structure shown.

Assays:
Candida albicans [1] = test: Inhibition of cell adhesion of compound pre-treated Candida albicans CAI4 expressing delta-efg1 (EFG1) gene to human Caco2 cells assessed as cell adhesion level at 16 ug/ml pre-incubated for 18 hrs by colony counting method (reference value: 2.6 +/- 2.33%); format: functional, Caco-2; set-up: scale not given: the % may be the effect or the level left
Candida albicans [2] = test: Antifungal activity against Candida albicans CAI4 expressing delta-efg1 gene assessed as growth inhibition at 0.5 ug/ml by CLSI M27-A3 method; format: functional; conditions: read-out: GI
In short: (§1)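 CLSI M27-A3 broth microdilution in RPMI, read after 48 h. Strains pre-grown 18 h in YEPD at 30°C. Final inoculum 0.5×10^2–2.5×10^3 cells/ml. Two-fold dilutions in RPMI came from a 1600 µg/ml stock in water with 9% DMSO; final DMSO was 0.09%. OD405 read, % inhibition = 100 − (CTW−SCW)/(GCW−SCW). Triplicate on three occasions, mean±SD.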

Candida albicans [3] = test: Inhibition of cell adhesion of compound pre-treated Candida albicans CAI4 expressing delta-cph1/delta-efg1 (EFG1) gene to human Caco2 cells assessed as cell adhesion level at 16 ug/ml pre-incubated for 18 hrs by colony counting method (reference value: 1.24 +/- 1.06%); format: functional, Caco-2; set-up: scale not given: the % may be the effect or the level left
Candida albicans [4] = test: Inhibition of cell adhesion of compound pre-treated Candida albicans CAI4 expressing delta-efg1 gene to human Caco2 cells assessed as cell adhesion level at 16 ug/ml pre-incubated for 18 hrs by colony counting method (reference value: 2.1 +/- 3.52%); format: functional, Caco-2; set-up: scale not given: the % may be the effect or the level left
Candida albicans [5] = test: Antifungal activity against Candida albicans CAI4 expressing delta-efg1 gene assessed as growth inhibition at by CLSI M27-A3 method; format: functional
In short: (§2)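 CLSI M27-A3 broth microdilution in RPMI. Final inoculum 0.5×10^2 to 2.5×10^3 cells/ml. Seven two-fold concentrations from 0.25 to 16 µg/ml, with DMSO held at 0.09% (v/v) in all wells. Compound-free growth controls and sterility controls are run for each strain. […] Triplicate on three occasions.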

Candida albicans [6] = test: Antifungal activity against Candida albicans CAI4 expressing delta-cph1/delta-efg1 gene assessed as growth inhibition at 16 ug/ml by CLSI M27-A3 method; format: functional; conditions: read-out: GI; in short: as §1
Candida albicans [7] = test: Antifungal activity against Candida albicans 90028 assessed as growth inhibition at 16 ug/ml by CLSI M27-A3 method; format: functional; conditions: read-out: GI; in short: as §1
Candida albicans [8] = test: Antifungal activity against Candida albicans CAI4 expressing delta-efg1 (EFG1) gene assessed as growth inhibition at 1 ug/ml by CLSI M27-A3 method; format: functional; conditions: read-out: GI; in short: as §1
Candida albicans [9] = test: Antifungal activity against Candida albicans CAI4 expressing delta-efg1 (EFG1) gene assessed as growth inhibition at 2 ug/ml by CLSI M27-A3 method; format: functional; conditions: read-out: GI; in short: as §1
Candida albicans [10] = test: Antifungal activity against Candida albicans CAI4 expressing delta-efg1 (EFG1) gene assessed as growth inhibition at 0.25 ug/ml by CLSI M27-A3 method; format: functional; conditions: read-out: GI; in short: as §1
Candida albicans [11] = test: Antifungal activity against Candida albicans CAI4 expressing delta-efg1 gene assessed as growth inhibition at 16 ug/ml by CLSI M27-A3 method; format: functional; conditions: read-out: GI; in short: as §2
Candida albicans [12] = test: Antifungal activity against Candida albicans CAI4 expressing delta-cph1/delta-efg1 gene assessed as growth inhibition at 1 ug/ml by CLSI M27-A3 method; format: functional; conditions: read-out: GI; in short: as §1
Candida albicans [13] = test: Antifungal activity against Candida albicans 90028 assessed as growth inhibition at 0.25 ug/ml by CLSI M27-A3 method; format: functional; conditions: read-out: GI; in short: as §1
Candida albicans [14] = test: Inhibition of cell adhesion of compound pre-treated Candida albicans CAI4 expressing delta-efg1/delta-cph1 gene to human Caco2 cells assessed as cell adhesion level at 16 ug/ml pre-incubated for 18 hrs by colony counting method (reference value: 1.22 +/- 0.78%); format: functional, Caco-2; set-up: scale not given: the % may be the effect or the level left
Candida albicans [15] = test: Antifungal activity against Candida albicans CAI4 expressing delta-efg1 (EFG1) gene assessed as growth inhibition at 0.5 ug/ml by CLSI M27-A3 method; format: functional; conditions: read-out: GI; in short: as §1
Candida albicans [16] = test: Antifungal activity against Candida albicans CAI4 expressing delta-cph1/delta-efg1 (EFG1) gene assessed as growth inhibition at 1 ug/ml by CLSI M27-A3 method; format: functional; conditions: read-out: GI; in short: as §1
Candida albicans [17] = test: Antifungal activity against Candida albicans CAI4 expressing delta-efg1 gene assessed as growth inhibition at 4 ug/ml by CLSI M27-A3 method; format: functional; conditions: read-out: GI; in short: as §2
Candida albicans [18] = test: Inhibition of cell adhesion of compound pre-treated Candida albicans CAI4 expressing delta-efg1/delta-cph1 gene to human Caco2 cells assessed as cell adhesion level at 4 ug/ml pre-incubated for 18 hrs by colony counting method (reference value: 1.22 +/- 0.78%); format: functional, Caco-2; set-up: scale not given: the % may be the effect or the level left
Candida albicans [19] = test: Inhibition of cell adhesion of compound pre-treated Candida albicans CAI4 expressing delta-efg1 gene to human Caco2 cells assessed as cell adhesion level at 4 ug/ml pre-incubated for 18 hrs by colony counting method (reference value: 2.1 +/- 3.52%); format: functional, Caco-2; set-up: scale not given: the % may be the effect or the level left
Candida albicans [20] = test: Antifungal activity against Candida albicans CAI4 expressing delta-efg1 (EFG1) gene assessed as growth inhibition at by CLSI M27-A3 method; format: functional
Candida albicans [21] = test: Inhibition of cell adhesion of compound pre-treated Candida albicans CAI4 expressing delta-cph1 gene to human Caco2 cells assessed as cell adhesion level at 16 ug/ml pre-incubated by colony counting method (reference value: 1.6 +/- 0.65%); set-up: scale not given: the % may be the effect or the level left
Candida albicans [22] = test: Antifungal activity against Candida albicans CAI4 expressing delta-cph1 (CPH1) gene assessed as growth inhibition at 2 ug/ml by CLSI M27-A3 method; format: functional; conditions: read-out: GI; in short: as §1
Candida albicans [23] = test: Antifungal activity against Candida albicans CAI4 expressing delta-cph1 (CPH1) gene assessed as growth inhibition at 0.5 ug/ml by CLSI M27-A3 method; format: functional; conditions: read-out: GI; in short: as §1
Candida albicans [24] = test: Antifungal activity against Candida albicans CAI4 expressing delta-cph1/delta-efg1 (EFG1) gene assessed as growth inhibition at 16 ug/ml by CLSI M27-A3 method; format: functional; conditions: read-out: GI; in short: as §1
Candida albicans [25] = test: Antifungal activity against Candida albicans 90028 assessed as growth inhibition at 1 ug/ml by CLSI M27-A3 method; format: functional; conditions: read-out: GI; in short: as §1
Candida albicans [26] = test: Antifungal activity against Candida albicans CAI4 expressing delta-cph1 gene assessed as growth inhibition at 16 ug/ml by CLSI M27-A3 method; format: functional; conditions: read-out: GI; in short: as §1
Candida albicans [27] = test: Inhibition of cell adhesion of compound pre-treated Candida albicans SC5314 to human Caco2 cells assessed as cell adhesion level at 16 ug/ml pre-incubated for 18 hrs by colony counting method (reference value: 1.1 +/- 1.1%); format: functional, Caco-2; set-up: scale not given: the % may be the effect or the level left
Candida albicans [28] = test: Inhibition of cell adhesion of compound pre-treated Candida albicans CAI4 expressing delta-cph1 (CPH1) gene to human Caco2 cells assessed as cell adhesion level at 8 ug/ml pre-incubated for 18 hrs by colony counting method (reference value: 5.37 +/- 12.4%); format: functional, Caco-2; set-up: scale not given: the % may be the effect or the level left
Candida albicans [29] = test: Antifungal activity against Candida albicans 90028 assessed as growth inhibition at 4 ug/ml by CLSI M27-A3 method; format: functional; conditions: read-out: GI; in short: as §1
Candida albicans [30] = test: Antifungal activity against Candida albicans CAI4 expressing delta-efg1 (EFG1) gene assessed as growth inhibition at 8 ug/ml by CLSI M27-A3 method; format: functional; conditions: read-out: GI; in short: as §1

Row | SMILES | Activity (Candida albicans [1]) | inhibition of growth at 0.5 µg/mL (Candida albicans [2]) | Activity (Candida albicans [3]) | Activity (Candida albicans [4]) | MIC90 (Candida albicans [5]) | inhibition of growth at 16 µg/mL (Candida albicans [6]) | inhibition of growth at 16 µg/mL (Candida albicans [7]) | inhibition of growth at 1 µg/mL (Candida albicans [8]) | inhibition of growth at 2 µg/mL (Candida albicans [9]) | inhibition of growth at 0.25 µg/mL (Candida albicans [10]) | inhibition of growth at 16 µg/mL (Candida albicans [11]) | inhibition of growth at 1 µg/mL (Candida albicans [12]) | inhibition of growth at 0.25 µg/mL (Candida albicans [13]) | Activity (Candida albicans [14]) | inhibition of growth at 0.5 µg/mL (Candida albicans [15]) | inhibition of growth at 1 µg/mL (Candida albicans [16]) | inhibition of growth at 4 µg/mL (Candida albicans [17]) | Activity (Candida albicans [18]) | Activity (Candida albicans [19]) | MIC90 (Candida albicans [20]) | further results
1 | O=[N+]([O-])c1cc(S(=O)(=O)C(Cl)Cl)ccc1Cl | 0.79% | 99.4% | 1.68% | 1.06% | 16 µg/mL (≈ 52.5 µM) | 99.7% | 99.4% | 96% | 98.1% | 95.2% | 99.5% | 99.1% | 99.1% | 0.42% | 95.4% | 99% | 99.5% | 0.36% | 0.97% | 16 µg/mL (≈ 52.5 µM) | Activity (Candida albicans [21]): 1.03%; inhibition of growth at 2 µg/mL (Candida albicans [22]): 98.6%; inhibition of growth at 0.5 µg/mL (Candida albicans [23]): 96.7%; inhibition of growth at 16 µg/mL (Candida albicans [24]): 99.4%; inhibition of growth at 1 µg/mL (Candida albicans [25]): 99.2%; inhibition of growth at 16 µg/mL (Candida albicans [26]): 99.6%; Activity (Candida albicans [27]): 0.68%; Activity (Candida albicans [28]): 0.71%; inhibition of growth at 4 µg/mL (Candida albicans [29]): 99.2%; inhibition of growth at 8 µg/mL (Candida albicans [30]): 98.9%
2 | O=[N+]([O-])c1cc(S(=O)(=O)C(Cl)(Cl)Br)ccc1Cl | 0.77% | 98.7% | 0.75% | 0.99% | 16 µg/mL (≈ 41.7 µM) | 99.5% | 99.6% | 99.2% | 99.3% | 99% | 99.6% | 98.8% | 98.6% | 0.43% | 99% | 98.9% | 99% | 1.02% | 1.14% | 16 µg/mL (≈ 41.7 µM) | Activity (Candida albicans [21]): 0.56%; inhibition of growth at 2 µg/mL (Candida albicans [22]): 99.2%; inhibition of growth at 0.5 µg/mL (Candida albicans [23]): 97.1%; inhibition of growth at 16 µg/mL (Candida albicans [24]): 99.8%; inhibition of growth at 1 µg/mL (Candida albicans [25]): 98.8%; inhibition of growth at 16 µg/mL (Candida albicans [26]): 99.6%; Activity (Candida albicans [27]): 0.71%; Activity (Candida albicans [28]): 2.78%; inhibition of growth at 4 µg/mL (Candida albicans [29]): 99.4%; inhibition of growth at 8 µg/mL (Candida albicans [30]): 99.4%
